Experimental data taken from ChEMBL document CHEMBL3124924, “Bifunctional ethyl 2-amino-4-methylthiazole-5-carboxylate derivatives: synthesis and in vitro biological evaluation as antimicrobial and anticancer agents” (2014).
Values after ≈ are worked out from the molar mass of the structure shown.

Experiments:
Type in all cases: functional
Bacillus spizizenii [1] = experiment: Bactericidal activity against Bacillus subtilis ATCC 6633 after 18 hrs; settings: ATCC 6633, 18 h
Summary of the method: (§1)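 Continuation of the broth-dilution MIC test. A loopful from each tube without visible growth spread on a quarter of a Mueller-Hinton agar plate and incubated 18 h. Lowest concentration giving no growth on subculture taken as the MBC.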

NCI-H322M = experiment: Cytotoxicity against human NCI-H322M cells assessed as growth inhibition at 10 uM after 48 hrs by SRB assay; settings: read-out: GI
Summary of the method: (§2)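 NCI-60 one-dose primary screen run by the NCI Drug Evaluation Branch across the full 60-line panel. Single high-dose treatment with 48 h continuous drug exposure. Cell growth estimated by sulforhodamine B protein staining. Results given as percent growth of treated cells and expressed as percentage growth inhibition.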

SW-620 = experiment: Cytotoxicity against human SW620 cells assessed as growth inhibition at 10 uM after 48 hrs by SRB assay; settings: SW-620, 48 h, read-out: GI; summary of the method: as §2
IGROV-1 = experiment: Cytotoxicity against human IGROV1 cells assessed as growth inhibition at 10 uM after 48 hrs by SRB assay; settings: IGROV-1, 48 h, read-out: GI; summary of the method: as §2
HCT-15 = experiment: Cytotoxicity against human HCT15 cells assessed as growth inhibition at 10 uM after 48 hrs by SRB assay; settings: HCT-15, 48 h, read-out: GI; summary of the method: as §2
SR = experiment: Cytotoxicity against human SR cells assessed as growth inhibition at 10 uM after 48 hrs by SRB assay; settings: read-out: GI; summary of the method: as §2
A498 = experiment: Cytotoxicity against human A498 cells assessed as growth inhibition at 10 uM after 48 hrs by SRB assay; settings: A498, 48 h, read-out: GI; summary of the method: as §2
K562 = experiment: Cytotoxicity against human K562 cells assessed as growth inhibition at 10 uM after 48 hrs by SRB assay; settings: K562, 48 h, read-out: GI; summary of the method: as §2
NCI-H522 = experiment: Cytotoxicity against human NCI-H522 cells assessed as growth inhibition at 10 uM after 48 hrs by SRB assay; settings: NCI-H522, 48 h, read-out: GI; summary of the method: as §2
Escherichia coli [2] = experiment: Antibacterial activity against Escherichia coli ATCC 25922 assessed as growth inhibition after 48 hrs by two-fold serial dilution assay; settings: ATCC 25922, 48 h
Summary of the method: (§3)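 Twofold serial broth dilution run on compounds giving inhibition zones of 13 mm or more. Organisms pre-grown in suitable broth at 37 °C, 24 h for bacteria and 48 h for fungi. Dilution series 200, 100, 50, 25, 12.5, 6.25. Each 5 mL tube inoculated with 0.1 mL and incubated 37 °C for 48 h. Tubes scored for presence or absence of growth.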

MDA-MB-468 = experiment: Cytotoxicity against human MDA-MB-468 cells assessed as growth inhibition at 10 uM after 48 hrs by SRB assay; settings: MDA-MB-468, 48 h, read-out: GI; summary of the method: as §2
U-251 = experiment: Cytotoxicity against human U251 cells assessed as growth inhibition at 10 uM after 48 hrs by SRB assay; settings: U-251, 48 h, read-out: GI; summary of the method: as §2
SK-MEL-2 = experiment: Cytotoxicity against human SK-MEL-2 cells assessed as growth inhibition at 10 uM after 48 hrs by SRB assay; settings: SK-MEL-2, 48 h, read-out: GI; summary of the method: as §2
MCF7 = experiment: Cytotoxicity against human MCF7 cells assessed as growth inhibition at 10 uM after 48 hrs by SRB assay; settings: MCF7, 48 h, read-out: GI; summary of the method: as §2
SNB-75 = experiment: Cytotoxicity against human SNB75 cells assessed as growth inhibition at 10 uM after 48 hrs by SRB assay; settings: SNB-75, 48 h, read-out: GI; summary of the method: as §2
Candida albicans = experiment: Antifungal activity against Candida albicans ATCC 10231 assessed as growth inhibition at 1 mg/mL after 48 hrs by agar-cup diffusion method; settings: ATCC 10231, 48 h, read-out: DIZ
Summary of the method: (§4)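 Agar-cup diffusion: 1 mL of 6 h broth culture seeded per 100 mL molten sterile agar at 45 °C and poured into plates. 8 mm cups cut, each filled with 0.1 mL of 1 mg/mL test solution. Incubated 37 °C for 24 h, 48 h for C. albicans. DMSO control per organism. Inhibition zone diameter in mm, mean of three measurements.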

T47D = experiment: Cytotoxicity against human T47D cells assessed as growth inhibition at 10 uM after 48 hrs by SRB assay; settings: read-out: GI; summary of the method: as §2
NCI-H226 = experiment: Cytotoxicity against human NCI-H226 cells assessed as growth inhibition at 10 uM after 48 hrs by SRB assay; settings: NCI-H226, 48 h, read-out: GI; summary of the method: as §2
HT-29 = experiment: Cytotoxicity against human HT-29 cells assessed as growth inhibition at 10 uM after 48 hrs by SRB assay; settings: HT-29, 48 h, read-out: GI; summary of the method: as §2
HCT-116 = experiment: Cytotoxicity against human HCT116 cells assessed as growth inhibition at 10 uM after 48 hrs by SRB assay; settings: HCT-116, 48 h, read-out: GI; summary of the method: as §2
Bacillus spizizenii [3] = experiment: Antibacterial activity against Bacillus subtilis ATCC 6633 assessed as growth inhibition at 1 mg/mL after 24 hrs by agar-cup diffusion method; settings: ATCC 6633, 24 h, read-out: DIZ; summary of the method: as §4
MOLT-4 = experiment: Cytotoxicity against human MOLT4 cells assessed as growth inhibition at 10 uM after 48 hrs by SRB assay; settings: MOLT-4, 48 h, read-out: GI; summary of the method: as §2
HCC 2998 = experiment: Cytotoxicity against human HCC2998 cells assessed as growth inhibition at 10 uM after 48 hrs by SRB assay; settings: HCC 2998, 48 h, read-out: GI; summary of the method: as §2
Bacillus spizizenii [4] = experiment: Antibacterial activity against Bacillus subtilis ATCC 6633 assessed as growth inhibition after 48 hrs by two-fold serial dilution assay; settings: ATCC 6633, 48 h; summary of the method: as §3
SF-268 = experiment: Cytotoxicity against human SF268 cells assessed as growth inhibition at 10 uM after 48 hrs by SRB assay; settings: SF-268, 48 h, read-out: GI; summary of the method: as §2
Pseudomonas aeruginosa = experiment: Antibacterial activity against Pseudomonas aeruginosa ATCC 27853 assessed as growth inhibition at 1 mg/mL after 24 hrs by agar-cup diffusion method; settings: ATCC 27853, 24 h, read-out: DIZ; summary of the method: as §4
UACC-62 = experiment: Cytotoxicity against human UACC62 cells assessed as growth inhibition at 10 uM after 48 hrs by SRB assay; settings: UACC-62, 48 h, read-out: GI; summary of the method: as §2
Escherichia coli [5] = experiment: Bactericidal activity against Escherichia coli ATCC 25922 after 18 hrs; settings: ATCC 25922, 18 h; summary of the method: as §1
HOP-92 = experiment: Cytotoxicity against human HOP92 cells assessed as growth inhibition at 10 uM after 48 hrs by SRB assay; settings: HOP-92, 48 h, read-out: GI; summary of the method: as §2
Staphylococcus aureus = experiment: Bactericidal activity against Staphylococcus aureus ATCC 6538 after 18 hrs; settings: ATCC 6538, 18 h; summary of the method: as §1
[6] = Cytotoxicity against human NCI-ADR-RES cells assessed as growth inhibition at 10 uM after 48 hrs by SRB assay; settings: read-out: GI; summary of the method: as §2
SN12C = experiment: Cytotoxicity against human SN12C cells assessed as growth inhibition at 10 uM after 48 hrs by SRB assay; settings: read-out: GI; summary of the method: as §2

Row | Compound | MBC (Bacillus spizizenii [1]) [µg/mL] | inhibition of growth at 10 µM (NCI-H322M) [%] | inhibition of growth at 10 µM (SW-620) [%] | inhibition of growth at 10 µM (IGROV-1) [%] | inhibition of growth at 10 µM (HCT-15) [%] | inhibition of growth at 10 µM (SR) [%] | inhibition of growth at 10 µM (A498) [%] | inhibition of growth at 10 µM (K562) [%] | inhibition of growth at 10 µM (NCI-H522) [%] | MIC (Escherichia coli [2]) [µg/mL] | inhibition of growth at 10 µM (MDA-MB-468) [%] | inhibition of growth at 10 µM (U-251) [%] | inhibition of growth at 10 µM (SK-MEL-2) [%] | inhibition of growth at 10 µM (MCF7) [%] | inhibition of growth at 10 µM (SNB-75) [%] | zone of inhibition at 1000 µg/mL (Candida albicans) [mm] | inhibition of growth at 10 µM (T47D) [%] | inhibition of growth at 10 µM (NCI-H226) [%] | inhibition of growth at 10 µM (HT-29) [%] | inhibition of growth at 10 µM (HCT-116) [%] | further results
1 | Cc1nc(N)sc1C(=O)Nc1ccc(F)cc1 | 50 (≈ 199 µM) | 2.56 | < 10 | < 10 | < 10 | < 10 | 3.67 | < 10 | 9.55 | 50 (≈ 199 µM) | 9.63 | 5.77 | 67.3 | 2.21 | 5.4 | > 13 | < 10 | 5.62 | < 10 | < 10 | zone of inhibition at 1000 µg/mL (Bacillus spizizenii [3]): > 13 mm; inhibition of growth at 10 µM (MOLT-4): < 10%; inhibition of growth at 10 µM (HCC 2998): 11.8%; MIC (Bacillus spizizenii [4]): 25 µg/mL (≈ 99.5 µM); inhibition of growth at 10 µM (SF-268): < 10%; zone of inhibition at 1000 µg/mL (Pseudomonas aeruginosa): > 13 mm; inhibition of growth at 10 µM (UACC-62): 3.24%; MBC (Escherichia coli [5]): 100 µg/mL (≈ 398 µM); inhibition of growth at 10 µM (HOP-92): < 10%; MBC (Staphylococcus aureus): 25 µg/mL (≈ 99.5 µM); inhibition of growth at 10 µM [6]: 2.36%; inhibition of growth at 10 µM (SN12C): 3.01%
2 | CCOC(=O)c1sc(NC(=O)Nc2ccccc2)nc1C | 50 (≈ 164 µM) | < 10 | 2.85 | 72.9 | < 10 | 14.3 | 28.9 | 39 | 2.64 | 25 (≈ 81.9 µM) | 18.4 | 9.58 | 77.6 | 7.17 | 47.2 | > 13 | 12.6 | 11.3 | 24.1 | 16.3 | zone of inhibition at 1000 µg/mL (Bacillus spizizenii [3]): > 13 mm; inhibition of growth at 10 µM (MOLT-4): 23.7%; inhibition of growth at 10 µM (HCC 2998): 27.4%; MIC (Bacillus spizizenii [4]): 50 µg/mL (≈ 164 µM); inhibition of growth at 10 µM (SF-268): 4.88%; zone of inhibition at 1000 µg/mL (Pseudomonas aeruginosa): > 13 mm; inhibition of growth at 10 µM (UACC-62): 20%; MBC (Escherichia coli [5]): 25 µg/mL (≈ 81.9 µM); inhibition of growth at 10 µM (HOP-92): 64.2%; MBC (Staphylococcus aureus): 25 µg/mL (≈ 81.9 µM); inhibition of growth at 10 µM [6]: 13.9%; inhibition of growth at 10 µM (SN12C): 4.19%
3 | CCOC(=O)c1sc(NC(=O)c2cc(OC)c(OC)c(OC)c2)nc1C | 50 (≈ 131 µM) | < 10 | < 10 | < 10 | 5.3 | 21 | 11.4 | 49 | 32.6 | 12.5 (≈ 32.9 µM) | 8.82 | < 10 | 69.1 | 12.5 | 2.51 | > 13 | < 10 | 12 | < 10 | 4.01 | zone of inhibition at 1000 µg/mL (Bacillus spizizenii [3]): > 13 mm; inhibition of growth at 10 µM (MOLT-4): 12.4%; inhibition of growth at 10 µM (HCC 2998): 42.7%; MIC (Bacillus spizizenii [4]): 25 µg/mL (≈ 65.7 µM); inhibition of growth at 10 µM (SF-268): 3.75%; zone of inhibition at 1000 µg/mL (Pseudomonas aeruginosa): > 13 mm; inhibition of growth at 10 µM (UACC-62): 11.5%; MBC (Escherichia coli [5]): 12.5 µg/mL (≈ 32.9 µM); inhibition of growth at 10 µM (HOP-92): 53.1%; MBC (Staphylococcus aureus): 6.25 µg/mL (≈ 16.4 µM); inhibition of growth at 10 µM [6]: 4.66%; inhibition of growth at 10 µM (SN12C): 7.38%
